The results in this text go back to ChEMBL document CHEMBL4330167, “Chloraserrtone A, a Sesquiterpenoid Dimer from Chloranthus serratus” (J Nat Prod, 2019).

Each structure is given as a SMILES string.

Series [1] is described as follows: Cytotoxicity against mouse RAW264.7 cells assessed as cellular metabolic activity at 50 uM after 48 hrs by MTT assay relative to control. Type of series: ADME, cell-based. The following applies: read-out: Activity. The method in brief:
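RAW264.7 cells at 5 × 10^4 cells/mL exposed to 50 μM test agent (DMSO solution) for 48 h. MTT then added at 5 mg/mL in sterile PBS for 4 h; formazan dissolved in DMSO and absorbance read at 490 nm. Triplicate treatments.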

Series [2] concerns RAW264.7. The series is described as follows: Anti-inflammatory activity in mouse RAW264.7 cells assessed as inhibition of LPS-induced NO production preincubated for 30 mins followed by LPS stimulation and measured after 24 hrs by Griess reagent based colorimetric method. It counts as functional, cell-based. An outline of the steps:
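RAW264.7 murine macrophages in DMEM with 10% supplement, 37 °C, 5% CO2, grown 24 h before treatment. Test agents at several concentrations added 30 min before 1 μg/mL LPS (or no LPS). After 24 h, supernatant mixed with Griess reagents I and II; absorbance at 560 nm. IC50 derived only where cell activity at 50 μM stayed ≥50%. L-NIL as positive control.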
(In general: Nitrite, measured by Griess reagent, commonly stands in for NO production.)

Take `CC1=C2C3=C4[C@](C)([C@@H]5C[C@@H]5[C@@]4(O)C[C@@H]4[C@]35OC(=O)C3=C5C[C@H]5[C@](O)(COC(=O)/C=C(\C)COC(=O)CCC(=O)OC3)[C@H]3C[C@H]3[C@]45C)[C@@H](O)[C@@]2(O)OC1=O`: in series [1], the viability at 48 h, 50 µM is under 50%.
For the compound `COC(=O)/C(C)=C1\C(=O)[C@H](O)[C@]2(C)C3=C(C[C@@H]4[C@]5(OC(=O)C6=C5C[C@H]5[C@](O)(COC(=O)/C=C(\C)COC(=O)CCC(=O)OC6)[C@H]6C[C@H]6[C@]45C)[C@H]31)[C@H]1C[C@H]12` [SHIZUKAOL F], the IC50 (usually the point on the concentration scale where inhibition reaches its midpoint) in series [2] is over 50 µM. The viability at 48 h, 50 µM in series [1] is 53.1%.
As to `COC(=O)/C(C)=C1\C(=O)[C@H](O)[C@@]2(C)[C@@H]3C[C@@H]3[C@@]34CCC5=C6C3=C(C(=O)[C@H](O)[C@@]6(C)[C@@H]3C[C@H]53)[C@](C)(C(=O)OC)[C@@H]1[C@@]24O`, the viability at 48 h, 50 µM in series [1] was under 50%.
Regarding `CO[C@@]12OC(=O)C(C)=C1C1=C3[C@](C)([C@@H]4C[C@@H]4[C@@]3(O)C[C@@H]3[C@]14OC(=O)C1=C4C[C@H]4[C@](O)(COC(=O)/C(C)=C/COC(=O)CCC(=O)OC1)[C@H]1C[C@H]1[C@]34C)[C@H]2O`, the viability at 48 h, 50 µM in series [1] is under 50%.
For the compound `C/C=C(\C)C(=O)OC[C@]1(O)[C@H]2C[C@H]2[C@]2(C)[C@@H]3C[C@@]4(O)C5=C(C6=C(C)C(=O)O[C@]6(O)[C@H](O)[C@@]5(C)[C@@H]5C[C@@H]54)[C@@]34OC(=O)C(COC(C)=O)=C4C[C@@H]12` [SARCANDROLIDE D], the viability at 48 h, 50 µM in series [1] is under 50%.
As for `C/C=C(\C)C(=O)OC[C@]1(O)[C@H]2C[C@H]2[C@]2(C)[C@@H]3CC4=C5[C@H](/C(=C(/C)C(=O)OC)C(=O)[C@H](O)[C@@]5(C)[C@@H]5C[C@H]45)[C@@]34OC(=O)C(COC(C)=O)=C4C[C@@H]12`, in series [1], the viability at 48 h, 50 µM is under 50%.
Take `CC(=N)NCCCC[C@H](N)C(=O)O` [L-NIL]: in series [2], the IC50 stood at 7 µM. For the same compound, the viability at 48 h, 50 µM in series [1] worked out at 93.3%.
For the compound `CC1=C2C3=C4[C@@](C)(C(=O)[C@@]2(O)OC1=O)[C@@H]1C[C@@H]1[C@@]4(O)C[C@@H]1[C@]32OC(=O)C3=C2C[C@H]2[C@](O)(COC(=O)/C(C)=C/COC(=O)CCC(=O)OC3)[C@H]3C[C@H]3[C@]12C` [SPICACHLORANTIN B], the viability at 48 h, 50 µM in series [1] is under 50%.
Turning to `COC(=O)/C(C)=C1/C(=O)[C@H](O)[C@]2(C)C3=C(C[C@@H]4[C@]5(OC(=O)C6=C5C[C@H]5[C@](O)(COC(=O)/C(C)=C/COC(=O)CCC(=O)OC6)[C@H]6C[C@H]6[C@]45C)[C@H]31)[C@H]1C[C@H]12`, the IC50 in series [2] came out at 25.5 µM. Also, the viability at 48 h, 50 µM in series [1] turned out to be 66.5%.
On to `COC(=O)/C(C)=C1\C(=O)[C@H](O)[C@]2(C)C3=C(C[C@@H]4[C@]5(OC(=O)C(CO)=C5C[C@H]5[C@H](COC(C)=O)[C@H]6C[C@H]6[C@]45C)[C@H]31)[C@H]1C[C@H]12`, for which, in series [2], the IC50 was 3.7 µM. Further, in series [1], the viability at 48 h, 50 µM was 97%.
Consider `COC(=O)/C(C)=C1\C(=O)[C@H](O)[C@]2(C)C3=C(C[C@@H]4[C@]5(OC(=O)C6=C5C[C@H]5[C@](O)(COC(=O)/C(C)=C/COC(=O)CCC(=O)OC6)[C@H]6C[C@H]6[C@]45C)[C@H]31)[C@H]1C[C@H]12` [SHIZUKAOL B], for which, in series [2], the IC50 is over 50 µM. The viability at 48 h, 50 µM in series [1] is 55.4%.
On the same counts, the results for `COC(=O)CCC(=O)OCC1=C2C[C@H]3[C@](O)(COC(=O)/C=C(\C)CO)[C@H]4C[C@H]4[C@]3(C)[C@@H]3CC4=C5[C@H](/C(=C(\C)C(=O)OC)C(=O)[C@H](O)[C@@]5(C)[C@@H]5C[C@H]45)[C@]23OC1=O` are 23.1 µM and 71.5%.
